High-throughput results: PubChem, NMMLSC
Hits are enriched below; roughly 2.3% of the tested compounds scored in any of these assays.
MEKK2wt PB1 HTS: modulators of MEK5 binding to wildtype MEKK2, primary screen, biochemical, multiplex bead flow cytometry, Alexa488-MEK5; Mitogen-activated protein kinase kinase kinase 2 (Homo sapiens), Q9Y2U5; Alexa488-MEK5 binding to MEKK2 WT; actives lie on both sides; binding response (% of control), % at 10 µM; 290,000 tested, 1.1% active; in the data active = binding response below about 67% or above about 130%
Arr AP2 block: inhibitors of beta-arrestin/AP2 binding, primary screen, biochemical, GPCR trafficking, flow cytometry; beta-arrestin 1 C-terminal peptide binding to AP2 beta2-adaptin appendage (human); FITC-arrestin peptide / GST-AP2 beads; AP2 beta2 appendage carries R879A mutation; inhibition, % at 10 µM; 340,000 tested, 0.31% active; AID 504490, 2011;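 active = inhibition above a set limit, near 3 SD of compounds lacking own fluorescence, cut at about 54% in these data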;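 note: plate controls were DMSO wells for no effect and 5 µM unlabelled arrestin peptide for full effect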
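Test system: GST-tagged AP2 beta2-adaptin appendage (R879A) on 4 µm glutathione beads; also added: fluorescein-tagged arrestin peptide at 50 nM final; timing: 12 min plus 1 h, RT; signal: flow cytometry, FL1 (488/535 nm); read-out: percent drop in bead-associated FITC signal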
MEKK3 PB1 HTS: modulators of MEKK3-MEK5 PB1 binding, primary screen, biochemical, wildtype MEKK3, multiplex bead flow cytometry, Alexa488-MEK5; Mitogen-activated protein kinase kinase kinase 3 (Homo sapiens), Q99759; bead-based flow cytometry, Alexa488-MEK5 binding to MEKK3; actives lie on both sides; 0 = blocked by unlabeled MEK5, 100 = vehicle; binding response (% of control), % at 10 µM; 290,000 tested, 1.4% active;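 active = binding response more than 3 SD above or below the average of its plate-row segment, actives on both sides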;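 note: Alexa488 bead fluorescence after subtracting the streptavidin-only scavenger bead signal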
Target sequence (Q99759 whole entry, looked up): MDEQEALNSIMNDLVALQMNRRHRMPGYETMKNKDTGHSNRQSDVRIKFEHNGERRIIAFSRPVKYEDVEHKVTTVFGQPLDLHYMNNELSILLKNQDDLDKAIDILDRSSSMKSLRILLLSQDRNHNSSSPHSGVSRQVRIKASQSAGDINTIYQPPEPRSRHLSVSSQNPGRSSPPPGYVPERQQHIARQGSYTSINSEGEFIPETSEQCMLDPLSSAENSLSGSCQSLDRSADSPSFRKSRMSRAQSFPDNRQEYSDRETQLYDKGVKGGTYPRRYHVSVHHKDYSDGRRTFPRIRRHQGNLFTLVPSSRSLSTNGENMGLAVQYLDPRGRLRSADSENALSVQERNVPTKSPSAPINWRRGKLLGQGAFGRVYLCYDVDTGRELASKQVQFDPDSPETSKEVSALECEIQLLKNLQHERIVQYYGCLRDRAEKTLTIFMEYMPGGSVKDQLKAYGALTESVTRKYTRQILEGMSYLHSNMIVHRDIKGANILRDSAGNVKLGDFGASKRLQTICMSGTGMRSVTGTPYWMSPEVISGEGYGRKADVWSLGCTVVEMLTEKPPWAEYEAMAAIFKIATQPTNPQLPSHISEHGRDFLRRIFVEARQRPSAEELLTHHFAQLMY
MEKK2mut PB1 HTS: MEK5 binding signal on mutant MEKK2 PB1, primary screen, biochemical, multiplex bead flow cytometry, Alexa488-MEK5; Alexa488-MEK5 binding to MEKK2 mutant; percent response, % at 10 µM; 290,000 tested, 0.35% active; in the data active = percent response above about 24%, passing the limit was not always enough
MEKK2wt confirm: modulators of MEK5 binding to wildtype MEKK2, confirmation, biochemical, single concentration, multiplex bead flow cytometry; binding response (% of control), % at 10 µM; 5,900 tested, 2.4% active; shares compounds with MEKK3 PB1 HTS; Alexa488-MEK5 binding to MEKK2 WT; actives lie on both sides; in the data active = binding response below about 16% or above about 210%; inactive = in between
MEKK2mut confirm: mutant MEKK2 PB1-MEK5 binding signal retest – biochemical, single concentration, multiplex bead flow cytometry, confirmation | Alexa488-MEK5 binding to MEKK2 mutant | percent response, % at 10 µM | 5,900 tested, 2% active | AID 1893, 2009 | shares compounds with MEKK3 PB1 HTS; in the data active = percent response mostly above about 71%, no sharp cut-off; inactive = mostly below about 38%;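 note: higher means compound restores mutant binding toward wildtype level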
MEKK3-MEK5 inh: MEKK3 wild-type PB1 binding to MEK5, inhibitors, confirmation, biochemical, bead multiplex flow cytometry, single concentration, wildtype; shares compounds with MEKK3 PB1 HTS; Alexa488-MEK5 binding to MEKK3; hits give low values; binding response (% of control), % at 10 µM; 5,900 tested, 1.8% active;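 active = binding response below 72% of control, or above a set upper limit, though filed actives all read lower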;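 note: 100% = DMSO only wells and 0% = binding blocked by excess unlabeled MEK5; lower values mean stronger disruption of MEK5 binding to MEKK3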
* marks the source's active call; other numbers are inactive results; [ ] = dose if it differs, or a comment.

Screening Cc1ccccc1NC(NC(=O)c1cccnc1)C(Cl)(Cl)Cl (stereo not given) returned MEKK2wt PB1 HTS 107.0, Arr AP2 block 19.8, MEKK3 PB1 HTS 132.0*, MEKK2mut PB1 HTS 3.0, MEKK2wt confirm 101.0, MEKK2mut confirm -3.0 and MEKK3-MEK5 inh 99.0.
For CCNc1nc(NCC)n2c(SCC(=O)c3ccccc3F)nnc2n1 the results were MEKK2wt PB1 HTS 97.0, Arr AP2 block 4.9, MEKK3 PB1 HTS 100.0 and MEKK2mut PB1 HTS -2.0.
`O=C(O)C(Cc1ccc(Cl)cc1)NS(=O)(=O)c1ccc(Cl)cc1` (stereo not given) gave MEKK2wt PB1 HTS 100.0, Arr AP2 block 1.4, MEKK3 PB1 HTS 100.0 and MEKK2mut PB1 HTS -1.0.
`Cc1cc(N/N=C/c2ccccc2F)nc(NCc2ccccc2)n1` gave MEKK2wt PB1 HTS 114.0, Arr AP2 block -1.9, MEKK3 PB1 HTS 95.0 and MEKK2mut PB1 HTS 11.0.
Screening CN(C)c1ccc(/C=N/NC(=O)c2ccc(NC(=O)c3ccccc3)cc2)cc1 returned MEKK2wt PB1 HTS 80.0, Arr AP2 block -5.8, MEKK3 PB1 HTS 73.0*[inhibitor], MEKK2mut PB1 HTS -37.0, MEKK2wt confirm 99.0, MEKK2mut confirm 0.0 and MEKK3-MEK5 inh 99.0.
Screening COc1cc(CNCCc2ccccc2)cc(Br)c1OCC(=O)Nc1ccccc1C returned MEKK2wt PB1 HTS 182.0*, Arr AP2 block 9.4, MEKK3 PB1 HTS 95.0, MEKK2mut PB1 HTS 33.0, MEKK2wt confirm 137.0, MEKK2mut confirm 15.0 and MEKK3-MEK5 inh 106.0.
Screening CCOc1ccc(S(=O)(=O)N(C)c2ccc(OCC(=O)N3c4ccc(C)cc4C4CN(C)CCC43)cc2)cc1 (stereo not given) returned MEKK2wt PB1 HTS 140.0*, Arr AP2 block 6.2, MEKK3 PB1 HTS 108.0, MEKK2mut PB1 HTS 37.0, MEKK2wt confirm 127.0, MEKK2mut confirm 15.0 and MEKK3-MEK5 inh 101.0.
`CCOC(=O)C1=CN(CC)S(=O)(=O)NC1CC` (stereo not given) gave Arr AP2 block 48.7.
O=C(N/N=C/c1cccnc1)c1cccs1 was read as MEKK2wt PB1 HTS 121.0, Arr AP2 block 27.7, MEKK3 PB1 HTS 130.0*, MEKK2mut PB1 HTS 28.0, MEKK2wt confirm 94.0, MEKK2mut confirm 1.0 and MEKK3-MEK5 inh 104.0.
`OCCNCc1ccc(-c2ccccc2)cc1` gave MEKK2wt PB1 HTS 102.0, Arr AP2 block 1.4, MEKK3 PB1 HTS 100.0 and MEKK2mut PB1 HTS 3.0.
O=C(COc1ccccc1[N+](=O)[O-])N/N=C/c1ccc(OC(=O)c2ccco2)cc1 was read as MEKK2wt PB1 HTS 103.0, Arr AP2 block -4.9, MEKK3 PB1 HTS 139.0*, MEKK2mut PB1 HTS 0.0, MEKK2wt confirm 96.0, MEKK2mut confirm -6.0 and MEKK3-MEK5 inh 102.0.
Screening Cc1cc(C)n2c(=O)[nH]nc2c1 returned Arr AP2 block 8.2.
C#CCOCCOCCOCCNc1nc(N2CCN(C(=O)[C@H]([C@@H](C)CC)n3cc([C@@H](N)CO)nn3)CC2)nc(N2CCN(C(=O)[C@H]([C@@H](C)CC)n3cc([C@@H](N)Cc4ccc(O)cc4)nn3)CC2)n1 was read as MEKK2wt PB1 HTS 134.0*, Arr AP2 block -1.0, MEKK3 PB1 HTS 103.0, MEKK2mut PB1 HTS 22.0, MEKK2wt confirm 112.0, MEKK2mut confirm 8.0 and MEKK3-MEK5 inh 100.0.
`Cc1cc(Cl)ccc1OCC(=O)NC(=S)Nc1ccccc1N1CCOCC1` gave MEKK2wt PB1 HTS 102.0, Arr AP2 block 0.7, MEKK3 PB1 HTS 148.0*, MEKK2mut PB1 HTS -1.0, MEKK2wt confirm 97.0, MEKK2mut confirm -2.0 and MEKK3-MEK5 inh 103.0.
For COc1ccc(CCNC(=O)COC(=O)Cc2c[nH]c3ccccc23)cc1OC the results were Arr AP2 block 8.6.
`C=CCc1cccc(/C=N/NC(=O)CCCNc2ccc(C)cc2)c1O` gave MEKK2wt PB1 HTS 248.0*, Arr AP2 block -16.1, MEKK3 PB1 HTS 109.0, MEKK2mut PB1 HTS 89.0*, MEKK2wt confirm 104.0, MEKK2mut confirm 2.0 and MEKK3-MEK5 inh 103.0.
Screening COc1ccc(C(C)=O)cc1COC(=O)CNC(=O)c1ccccc1F returned MEKK2wt PB1 HTS 103.0, Arr AP2 block -10.7, MEKK3 PB1 HTS 138.0*, MEKK2mut PB1 HTS -1.0, MEKK2wt confirm 100.0, MEKK2mut confirm 6.0 and MEKK3-MEK5 inh 103.0.
CCOc1ccc(CNC(=O)CCC(=O)N2Cc3ccccc3Oc3ncccc32)cc1 was read as MEKK2wt PB1 HTS 110.0, Arr AP2 block -13.7, MEKK3 PB1 HTS 102.0 and MEKK2mut PB1 HTS 6.0.
`Clc1ccc(/C=N/Nc2ccccn2)cc1` gave MEKK2wt PB1 HTS 111.0, Arr AP2 block 2.5, MEKK3 PB1 HTS 128.0*, MEKK2mut PB1 HTS 0.0, MEKK2wt confirm 104.0, MEKK2mut confirm 5.0 and MEKK3-MEK5 inh 101.0.
CC1=C(C(=O)OCCBr)C(c2cccc3ccccc23)NC(=O)N1 (stereo not given) was read as MEKK2wt PB1 HTS 97.0, Arr AP2 block -4.9, MEKK3 PB1 HTS 98.0 and MEKK2mut PB1 HTS 2.0.
COc1ccc(N(C(=O)CCl)C(C)(C(=O)Nc2c(C)cccc2C)c2ccccn2)cc1 (stereo not given) was read as MEKK2wt PB1 HTS 92.0, Arr AP2 block 2.5, MEKK3 PB1 HTS 95.0 and MEKK2mut PB1 HTS -3.0.
`O=C1NN=C(c2ccc(Cl)cc2)CC1c1c[nH]c2ccccc12` (stereo not given) gave MEKK2wt PB1 HTS 97.0, Arr AP2 block 9.5, MEKK3 PB1 HTS 102.0 and MEKK2mut PB1 HTS 1.0.
CN1CCS/C1=C\C=C1/SC(=S)N(CC(=O)O)C1=O was read as MEKK2wt PB1 HTS 101.0, Arr AP2 block 35.7, MEKK3 PB1 HTS 112.0 and MEKK2mut PB1 HTS 0.0.
Screening O=C(Nc1ccc(Oc2ncnc3cc(Cl)ccc23)nc1)c1ccc(F)cc1 returned MEKK2wt PB1 HTS 102.0, MEKK3 PB1 HTS 100.0 and MEKK2mut PB1 HTS 2.0.
